Columns and labels:
[1] = Genotoxicity in Salmonella typhimurium TA1535 harboring pSK1002 assessed as survival at 0.063 mg/ml in absence of Sprague-Dawley rat liver S9 fraction after by SOS/umu assay relative to control; type: toxicity, organism-based; details: salmonella enterica subsp. enterica serovar typhimurium, read-out: Survival
[2] = Genotoxicity in Salmonella typhimurium TA1535 harboring pSK1002 assessed as umu gene induction at 0.031 mg/ml in presence of Sprague-Dawley rat liver S9 fraction after by SOS/umu assay relative to control; type: toxicity, organism-based; details: salmonella enterica subsp. enterica serovar typhimurium, read-out: FC
[3] = Genotoxicity in Salmonella typhimurium TA1535 harboring pSK1002 assessed as umu gene induction at 0.063 mg/ml in presence of Sprague-Dawley rat liver S9 fraction after by SOS/umu assay relative to control; type: toxicity, organism-based; details: salmonella enterica subsp. enterica serovar typhimurium, read-out: FC
[4] = Genotoxicity in Salmonella typhimurium TA1535 harboring pSK1002 assessed as umu gene induction at 0.125 mg/ml in presence of Sprague-Dawley rat liver S9 fraction after by SOS/umu assay relative to control; type: toxicity, organism-based; details: salmonella enterica subsp. enterica serovar typhimurium, read-out: FC
[5] = Genotoxicity in Salmonella typhimurium TA1535 harboring pSK1002 assessed as survival at 0.008 mg/ml in presence of Sprague-Dawley rat liver S9 fraction after by SOS/umu assay relative to control; type: toxicity, organism-based; details: salmonella enterica subsp. enterica serovar typhimurium, read-out: Survival
[6] = Genotoxicity in Salmonella typhimurium TA1535 harboring pSK1002 assessed as umu gene induction at 0.001 mg/ml in presence of Sprague-Dawley rat liver S9 fraction after by SOS/umu assay relative to control; type: toxicity, organism-based; details: salmonella enterica subsp. enterica serovar typhimurium, read-out: FC
[7] = Genotoxicity in Salmonella typhimurium TA1535 harboring pSK1002 assessed as umu gene induction at 0.008 mg/ml in absence of Sprague-Dawley rat liver S9 fraction after by SOS/umu assay relative to control; type: toxicity, organism-based; details: salmonella enterica subsp. enterica serovar typhimurium, read-out: FC
[8] = Genotoxicity in Salmonella typhimurium TA1535 harboring pSK1002 assessed as umu gene induction at 0.002 mg/ml in absence of Sprague-Dawley rat liver S9 fraction after by SOS/umu assay relative to control; type: toxicity, organism-based; details: salmonella enterica subsp. enterica serovar typhimurium, read-out: FC
[9] = Genotoxicity in Salmonella typhimurium TA1535 harboring pSK1002 assessed as survival at 0.016 mg/ml in presence of Sprague-Dawley rat liver S9 fraction after by SOS/umu assay relative to control; type: toxicity, organism-based; details: salmonella enterica subsp. enterica serovar typhimurium, read-out: Survival
[10] = Genotoxicity in Salmonella typhimurium TA1535 harboring pSK1002 assessed as survival at 0.125 mg/ml in absence of Sprague-Dawley rat liver S9 fraction after by SOS/umu assay relative to control; type: toxicity, organism-based; details: salmonella enterica subsp. enterica serovar typhimurium, read-out: Survival
[11] = Genotoxicity in Salmonella typhimurium TA1535 harboring pSK1002 assessed as survival at 0.016 mg/ml in absence of Sprague-Dawley rat liver S9 fraction after by SOS/umu assay relative to control; type: toxicity, organism-based; details: salmonella enterica subsp. enterica serovar typhimurium, read-out: Survival
[12] = Genotoxicity in Salmonella typhimurium TA1535 harboring pSK1002 assessed as umu gene induction at 0.002 mg/ml in presence of Sprague-Dawley rat liver S9 fraction after by SOS/umu assay relative to control; type: toxicity, organism-based; details: salmonella enterica subsp. enterica serovar typhimurium, read-out: FC
[13] = Genotoxicity in Salmonella typhimurium TA1535 harboring pSK1002 assessed as survival at 0.031 mg/ml in presence of Sprague-Dawley rat liver S9 fraction after by SOS/umu assay relative to control; type: toxicity, organism-based; details: salmonella enterica subsp. enterica serovar typhimurium, read-out: Survival
[14] = Genotoxicity in Salmonella typhimurium TA1535 harboring pSK1002 assessed as umu gene induction at 0.016 mg/ml in absence of Sprague-Dawley rat liver S9 fraction after by SOS/umu assay relative to control; type: toxicity, organism-based; details: salmonella enterica subsp. enterica serovar typhimurium, read-out: FC
[15] = Genotoxicity in Salmonella typhimurium TA1535 harboring pSK1002 assessed as survival at 0.001 mg/ml in absence of Sprague-Dawley rat liver S9 fraction after by SOS/umu assay relative to control; type: toxicity, organism-based; details: salmonella enterica subsp. enterica serovar typhimurium, read-out: Survival
[16] = Genotoxicity in Salmonella typhimurium TA1535 harboring pSK1002 assessed as umu gene induction at 0.125 mg/ml in absence of Sprague-Dawley rat liver S9 fraction after by SOS/umu assay relative to control; type: toxicity, organism-based; details: salmonella enterica subsp. enterica serovar typhimurium, read-out: FC
[17] = Genotoxicity in Salmonella typhimurium TA1535 harboring pSK1002 assessed as umu gene induction at 0.016 mg/ml in presence of Sprague-Dawley rat liver S9 fraction after by SOS/umu assay relative to control; type: toxicity, organism-based; details: salmonella enterica subsp. enterica serovar typhimurium, read-out: FC
[18] = Genotoxicity in Salmonella typhimurium TA1535 harboring pSK1002 assessed as survival at 0.004 mg/ml in absence of Sprague-Dawley rat liver S9 fraction after by SOS/umu assay relative to control; type: toxicity, organism-based; details: salmonella enterica subsp. enterica serovar typhimurium, read-out: Survival
[19] = Genotoxicity in Salmonella typhimurium TA1535 harboring pSK1002 assessed as survival at 0.031 mg/ml in absence of Sprague-Dawley rat liver S9 fraction after by SOS/umu assay relative to control; type: toxicity, organism-based; details: salmonella enterica subsp. enterica serovar typhimurium, read-out: Survival
[20] = Genotoxicity in Salmonella typhimurium TA1535 harboring pSK1002 assessed as umu gene induction at 0.001 mg/ml in absence of Sprague-Dawley rat liver S9 fraction after by SOS/umu assay relative to control; type: toxicity, organism-based; details: salmonella enterica subsp. enterica serovar typhimurium, read-out: FC
[21] = Selectivity index, ratio of CC50 for human HepG2A16 cells by MTT assay to IC50 for multidrug-resistant Plasmodium falciparum FCR-3; type: toxicity; details: HepG2A16 cells, read-out: Ratio CC50/IC50
Outline: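 HepG2-A16 human hepatoma cells were tested by MTT viability assay to give CC50. Blood-stage activity was measured against the multidrug-resistant P. falciparum FCR-3 strain by [3H]-hypoxanthine incorporation to give IC50. SI = CC50 HepG2 / FCR-3 IC50.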

[22] = Genotoxicity in Salmonella typhimurium TA1535 harboring pSK1002 assessed as umu gene induction at 0.031 mg/ml in absence of Sprague-Dawley rat liver S9 fraction after by SOS/umu assay relative to control; type: toxicity, organism-based; details: salmonella enterica subsp. enterica serovar typhimurium, read-out: FC
Plasmodium falciparum [23] = assay: Antiplasmodial activity against chloroquine-sensitive Plasmodium falciparum 3D7 by [3H]-hypoxanthine incorporation assay; type: functional, organism-based; details: Plasmodium falciparum, 3D7
Outline: (§1)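 Blood-stage P. falciparum 3D7 and FCR-3 were tested by a modified [3H]-hypoxanthine incorporation assay. Chloroquine was the reference in all runs.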

[24] = Genotoxicity in Salmonella typhimurium TA1535 harboring pSK1002 assessed as survival at 0.001 mg/ml in presence of Sprague-Dawley rat liver S9 fraction after by SOS/umu assay relative to control; type: toxicity, organism-based; details: salmonella enterica subsp. enterica serovar typhimurium, read-out: Survival
[25] = Genotoxicity in Salmonella typhimurium TA1535 harboring pSK1002 assessed as survival at 0.125 mg/ml in presence of Sprague-Dawley rat liver S9 fraction after by SOS/umu assay relative to control; type: toxicity, organism-based; details: salmonella enterica subsp. enterica serovar typhimurium, read-out: Survival
[26] = Cytotoxicity against human HepG2A16 cells by MTT assay; type: cell-based; details: HepG2A16 cells
Outline: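 MTT viability assay on HepG2-A16 cells, giving CC50 values.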

Plasmodium falciparum [27] = assay: Antiplasmodial activity against multidrug-resistant Plasmodium falciparum FCR-3 by [3H]-hypoxanthine incorporation assay; type: functional, organism-based, FCR-3/Gambia; details: Plasmodium falciparum, FCR-3/Gambia; outline: as §1
[28] = Genotoxicity in Salmonella typhimurium TA1535 harboring pSK1002 assessed as survival at 0.002 mg/ml in absence of Sprague-Dawley rat liver S9 fraction after by SOS/umu assay relative to control; type: toxicity, organism-based; details: salmonella enterica subsp. enterica serovar typhimurium, read-out: Survival
[29] = Genotoxicity in Salmonella typhimurium TA1535 harboring pSK1002 assessed as umu gene induction at 0.004 mg/ml in presence of Sprague-Dawley rat liver S9 fraction after by SOS/umu assay relative to control; type: toxicity, organism-based; details: salmonella enterica subsp. enterica serovar typhimurium, read-out: FC
[30] = Genotoxicity in Salmonella typhimurium TA1535 harboring pSK1002 assessed as survival at 0.063 mg/ml in presence of Sprague-Dawley rat liver S9 fraction after by SOS/umu assay relative to control; type: toxicity, organism-based; details: salmonella enterica subsp. enterica serovar typhimurium, read-out: Survival
[31] = Genotoxicity in Salmonella typhimurium TA1535 harboring pSK1002 assessed as umu gene induction at 0.063 mg/ml in absence of Sprague-Dawley rat liver S9 fraction after by SOS/umu assay relative to control; type: toxicity, organism-based; details: salmonella enterica subsp. enterica serovar typhimurium, read-out: FC
[32] = Genotoxicity in Salmonella typhimurium TA1535 harboring pSK1002 assessed as survival at 0.004 mg/ml in presence of Sprague-Dawley rat liver S9 fraction after by SOS/umu assay relative to control; type: toxicity, organism-based; details: salmonella enterica subsp. enterica serovar typhimurium, read-out: Survival
[33] = Genotoxicity in Salmonella typhimurium TA1535 harboring pSK1002 assessed as survival at 0.008 mg/ml in absence of Sprague-Dawley rat liver S9 fraction after by SOS/umu assay relative to control; type: toxicity, organism-based; details: salmonella enterica subsp. enterica serovar typhimurium, read-out: Survival
[34] = Genotoxicity in Salmonella typhimurium TA1535 harboring pSK1002 assessed as umu gene induction at 0.008 mg/ml in presence of Sprague-Dawley rat liver S9 fraction after by SOS/umu assay relative to control; type: toxicity, organism-based; details: salmonella enterica subsp. enterica serovar typhimurium, read-out: FC
[35] = Genotoxicity in Salmonella typhimurium TA1535 harboring pSK1002 assessed as umu gene induction at 0.004 mg/ml in absence of Sprague-Dawley rat liver S9 fraction after by SOS/umu assay relative to control; type: toxicity, organism-based; details: salmonella enterica subsp. enterica serovar typhimurium, read-out: FC
[36] = Genotoxicity in Salmonella typhimurium TA1535 harboring pSK1002 assessed as survival at 0.002 mg/ml in presence of Sprague-Dawley rat liver S9 fraction after by SOS/umu assay relative to control; type: toxicity, organism-based; details: salmonella enterica subsp. enterica serovar typhimurium, read-out: Survival
[37] = Solubility of the compound in DSPC:cholesterol:DSPE-PEG2000-Mal:DOPE-Rho lipid mixture at 250 uM; type: physicochemical
Outline: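 Compound added at 250 µM drug to the initial liposome lipid mixture (10 mM total lipid); precipitation and UV-visible absorbance above 300 nm assessed after encapsulation, removal of unencapsulated material and extraction with 1% w/v SDS in RPMI-A.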

SMILES: O=[N+]([O-])c1ccccc1N1CCN(CCC(O)c2ccc(F)c3ccccc23)CC1 (stereo unspecified)
- viability at 0.063 mg/ml [1]: 118%
- fold induction at 0.031 mg/ml [2]: 1.9
- fold induction at 0.063 mg/ml [3]: 1.4
- fold induction at 0.125 mg/ml [4]: 1.3
- viability at 0.008 mg/ml [5]: 89.5%
- fold induction at 0.001 mg/ml [6]: 1.4
- fold induction at 0.008 mg/ml [7]: 1.7
- fold induction at 0.002 mg/ml [8]: 0.9
- viability at 0.016 mg/ml [9]: 64.5%
- viability at 0.125 mg/ml [10]: 174%
- viability at 0.016 mg/ml [11]: 50.6%
- fold induction at 0.002 mg/ml [12]: 0.7
- viability at 0.031 mg/ml [13]: 63.2%
- fold induction at 0.016 mg/ml [14]: 2
- viability at 0.001 mg/ml [15]: 100%
- fold induction at 0.125 mg/ml [16]: 0.5
- fold induction at 0.016 mg/ml [17]: 1.9
- viability at 0.004 mg/ml [18]: 106%
- viability at 0.031 mg/ml [19]: 66.8%
- fold induction at 0.001 mg/ml [20]: 1.1
- selectivity ratio [21]: 8
- fold induction at 0.031 mg/ml [22]: 1.5
- IC50 (Plasmodium falciparum [23]): 0.92 µM
- viability at 0.001 mg/ml [24]: 77.8%
- viability at 0.125 mg/ml [25]: 76.2%
- CC50 [26]: 19.9 µM
- IC50 (Plasmodium falciparum [27]): 2.62 µM
- viability at 0.002 mg/ml [28]: 111%
- fold induction at 0.004 mg/ml [29]: 1.2
- viability at 0.063 mg/ml [30]: 63.8%
- fold induction at 0.063 mg/ml [31]: 0.8
- viability at 0.004 mg/ml [32]: 92.2%
- viability at 0.008 mg/ml [33]: 87.9%
- fold induction at 0.008 mg/ml [34]: 1
- fold induction at 0.004 mg/ml [35]: 0.9
- viability at 0.002 mg/ml [36]: 84.3%

SMILES: COC(=O)c1ccc(C(O)CCN2CCN(C(c3ccccc3)c3ccccc3)CC2)cc1 (stereo unspecified)
- selectivity ratio [21]: 58
- IC50 (Plasmodium falciparum [23]): 1.69 µM
- CC50 [26]: 84 µM
- IC50 (Plasmodium falciparum [27]): 1.46 µM
- solubility [37]: Insoluble
